Test: Toxicity liver stage against HepG2, at 10uM
Assay type: cell-based
Design: test concentration 10 uM, cell line HepG2-A16-CD81EGFP
Settings: human, HepG2-A16-CD81EGFP cells; read-out: INHIBITION
Method in brief: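 Uninfected HepG2-A16-CD81EGFP cells, 3 × 10^3 per well, 1536-well, plated on prespotted compound at 10 μM final, parasite-free screening media added to match infected plates; puromycin 10 μM positive, DMSO 0.5% negative; run in parallel with 48 h PbLuc assay at 37 °C, 5% CO2; viability by CellTiter-Glo luminescence, normalized to controls.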
`COc1ccc(CN(C)C(=O)CCC(=O)c2cccs2)c(OC)c1OC` gave a cytotoxicity at 10 µM of -10.7%. Compound `Cc1cc(N2CCN(C(=O)c3cc(Cl)c[nH]3)CC2)nc(N)n1` has a cytotoxicity at 10 µM of -6.28%. `N#CCSCCCN1CCCN(C(=O)c2ccccc2)CC1` gave a cytotoxicity at 10 µM of -3.74%. `c1cncc(OC2CCN(CCn3cc4ccccc4n3)CC2)c1` showed a cytotoxicity at 10 µM of 1.48%. Compound `Cc1ncsc1CCN(C)C1CCN(c2ncnc3[nH]cnc23)CC1` has a cytotoxicity at 10 µM of -39%. In the case of `CCc1ccc(CN2CCN(c3ncc(Cl)cn3)CC2)nc1`, the cytotoxicity at 10 µM is reported as 8.45%. With `CCc1ccc2nc(NCC(O)CO)cc(C)c2c1` (configuration not stated) the cytotoxicity at 10 µM was -15.4%. `CC(C)[C@@H]1CN(Cc2ccsc2)C[C@H]1NS(=O)(=O)N(C)C` gave a cytotoxicity at 10 µM of -23.5%. Work on `CN(Cc1ccoc1)C(=O)Cn1ncc(N(C)C)cc1=O` yielded a cytotoxicity at 10 µM of 7.68%. Work on `CN1CCN(c2cc(Sc3cccs3)nc(N)n2)CC1CCO` (configuration not stated) yielded a cytotoxicity at 10 µM of 1.31%. With `COc1cc(-c2cccc3c2OC(CN)C3)ccc1O` (configuration not stated) the cytotoxicity at 10 µM was -51.9%. `CNC(=O)C1CCN(c2nccc(CCC(F)(F)F)n2)C1` (configuration not stated) gave a cytotoxicity at 10 µM of -11.4%. `Clc1cccc2c1CCN(Cc1nc(CC3CC3)no1)C2` showed a cytotoxicity at 10 µM of 0.873%. With `CN(CCc1cnn(C)c1)C(=O)CN1C(=O)OC[C@@H]1c1ccccc1` the cytotoxicity at 10 µM was -41.7%. Compound `CCC(CO)N(Cc1ccsc1)CC1CC1` (configuration not stated) has a cytotoxicity at 10 µM of 11.5%. For `CN(Cc1cc2n(n1)CCN(C(=O)[C@H]1CCCO1)C2)Cc1nccs1`, the cytotoxicity at 10 µM was 7.92%. `CC(C)c1nnsc1CN1CCc2[nH]nc(-c3ccc(Cl)cc3)c2C1` showed a cytotoxicity at 10 µM of -10.3%. With `CCN(Cc1cccc2c1OCO2)CC1CCCO1` (configuration not stated) the cytotoxicity at 10 µM was 3.18%. `COc1ccccc1-n1cc(CN2CCN(C)[C@@H]3CS(=O)(=O)C[C@@H]32)cn1` showed a cytotoxicity at 10 µM of 14.5%. `CCCc1cc(CN(C)C2CCSCC2)n[nH]1` showed a cytotoxicity at 10 µM of -20.6%. Compound `COc1cc2nc(NCCNS(C)(=O)=O)cc(C)c2cc1OC` has a cytotoxicity at 10 µM of -1.08%. For `CN1CC2(CCN(C(=O)c3ccc(=O)n(C)c3)CC2)CC1=O`, the cytotoxicity at 10 µM was -4.46%. Work on `CC(C)[C@@H]1CN(C(=O)C2(c3ccccc3)CC2)C[C@H]1C(=O)O` yielded a cytotoxicity at 10 µM of 3.61%. `CCCc1nc(CNc2nc(C)nc3oc(C)nc23)cs1` showed a cytotoxicity at 10 µM of -39.6%. Compound `COCCN1CCC(CN(CC2CCCO2)C(=O)CNC(C)=O)CC1` (configuration not stated) has a cytotoxicity at 10 µM of 1.48%. `CC(C)N1CC2(CCCN(Cc3noc(C4CCCC4)n3)C2)CCC1=O` (configuration not stated) showed a cytotoxicity at 10 µM of 0.00194%. In the case of `O=C(NCc1ccc2c(c1)CCCO2)c1ccc(C2CCNC2)cc1` (configuration not stated), the cytotoxicity at 10 µM is reported as -11.5%. `Cc1n[nH]c(C)c1CCc1nc(C2CC2)n[nH]1` gave a cytotoxicity at 10 µM of -12%. In the case of `Cc1cc(C(=O)N[C@H]2CN(CCC(N)=O)C[C@@H]2C2CC2)sc1C`, the cytotoxicity at 10 µM is reported as 8.28%. In the case of `CC(C)c1cccc(N2CCCC3(CCC(=O)N(C4CC4)C3)C2)n1` (configuration not stated), the cytotoxicity at 10 µM is reported as -5.01%. With `Cn1c(CN2CCOCC2)nnc1C1CCN(C(=O)C2CCCC2)CC1` the cytotoxicity at 10 µM was -17.8%. In the case of `COc1ccc(C(CNC(=O)c2c(C)noc2C)N(C)C)cc1` (configuration not stated), the cytotoxicity at 10 µM is reported as -13.1%. `Nc1cc2c(nn1)CCN(C(=O)CC1CCCCC1)C2` gave a cytotoxicity at 10 µM of -2.78%. For `CS(=O)(=O)NCCN1CCCC1c1ccc(Cl)cc1` (configuration not stated), the cytotoxicity at 10 µM was 3.6%. `Cc1ccc(C(=O)N(C2CC2)C2CC(=O)NC2=O)cc1F` (configuration not stated) showed a cytotoxicity at 10 µM of -7.33%. In the case of `Cc1ccccc1C1(CNC(=O)CCN2C(=O)CCC2=O)CC1`, the cytotoxicity at 10 µM is reported as -11.8%. With `c1cnnc(NCC2CN(Cc3ccon3)CCO2)c1` (configuration not stated) the cytotoxicity at 10 µM was -32.2%. `c1ccc(-n2cc(CN3CCCC3Cn3cncn3)nn2)cc1` (configuration not stated) gave a cytotoxicity at 10 µM of -0.0716%. For `CNS(=O)(=O)c1cccc(CNc2ncccn2)c1`, the cytotoxicity at 10 µM was -9.7%. Compound `O=C(NCCNc1ncccn1)C1CC(=O)N(Cc2ccccn2)C1` (configuration not stated) has a cytotoxicity at 10 µM of -10.4%. Work on `Cn1ncc2c1CCCC2NCc1cccc(OC2CCCC2)c1` (configuration not stated) yielded a cytotoxicity at 10 µM of -19.3%. Work on `O=C(CCOc1ccccc1)N1CCC(Nc2cccnn2)CC1` yielded a cytotoxicity at 10 µM of -9.29%. Compound `CC(C)NC(=O)C(c1ccccc1)N1CCn2c(nnc2C2CC2)C1` (configuration not stated) has a cytotoxicity at 10 µM of -3.3%. In the case of `Fc1ccc(OCc2noc(CN3CCc4cncnc4C3)n2)cc1`, the cytotoxicity at 10 µM is reported as 2%. With `CCc1noc(C(C)N2CCC(N3CCCC3)CC2)n1` (configuration not stated) the cytotoxicity at 10 µM was -7.77%. For `CN(C(=O)c1cc(Cl)c[nH]1)C1CCN(c2ccccn2)CC1`, the cytotoxicity at 10 µM was -1.49%. `CC1CN(CC(=O)NC2CCCC2)CCN1c1ccc2nncn2n1` (configuration not stated) gave a cytotoxicity at 10 µM of -1.58%. Compound `CCc1nc(CN2CCN(C(=O)Cc3c(C)noc3C)CC2)cs1` has a cytotoxicity at 10 µM of -0.549%. With `O=C(NC1CC1)[C@H]1CC[C@@H]2[C@@H](CCN2c2ncc(F)cn2)O1` the cytotoxicity at 10 µM was -1.65%. `CC(C)Oc1ncnc2c1CCN(Cc1ccco1)CC2` showed a cytotoxicity at 10 µM of 8.49%. In the case of `O=C(C1CCC1)N1C[C@@H]2CN(Cc3ccncc3)C(=O)[C@@H]2C1`, the cytotoxicity at 10 µM is reported as -113%. With `CN(CCc1ccccn1)C(=O)c1cccs1` the cytotoxicity at 10 µM was 3.45%. With `CNC(=O)c1cc2c(nc1N(C)C)CCN(c1ncc(F)cn1)CC2` the cytotoxicity at 10 µM was -131%. With `Cc1ccc(C(=O)N2C[C@H](N3CCOCC3)[C@@H]3OCCC[C@@H]32)cn1` the cytotoxicity at 10 µM was -108%. Compound `O=C([C@@H]1COC[C@H]2CN(C3CCCC3)C[C@H]21)N1CCC(F)CC1` has a cytotoxicity at 10 µM of -103%. Work on `CN1CCN(C=C2N=C(c3cc(-c4ccc(F)cc4)n[nH]3)ON2)CC1` yielded a cytotoxicity at 10 µM of -2.08%. `CCn1[nH]c(C)c2c(C(F)(F)C(F)(F)F)cc(=O)nc1-2` showed a cytotoxicity at 10 µM of -9.29%.

From ChEMBL document CHEMBL4513216, “Probing the Open Global Health Chemical Diversity Library for Multistage-Active Starting Points for Next-Generation Antimalarials” (ACS Infect Dis, 2020)
